Compound activity (PubChem BioAssay)
Only some compounds are listed: those with a hit (about 1.5% of all), similar ones and a draw of the others.
CSN deneddyl inh: CSN deneddylation inhibition; Q92905; Purified CSN, SCF-Nedd8-OG deneddylation, fluorescence polarization; inhibition, % at 12.5 µM; 360,000 tested, 0.38% active;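 active = pattern-corrected inhibition above about 35%, with an unprinted fluorescence ratio check between 0.5 and 1.5, limit read from the data, passing the limit was not always enough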
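Material: purified human Csn5 enzyme expressed in HEK293T cells / Medium: Tris buffer pH 7.5, NaCl, DTT, Tween-20, trehalose, ovalbumin / Compound dosing: 12.5 µM single point / Schedule: 90 min incubation of compound, enzyme and substrate at room temperature / Signal: fluorescence polarization of the substrate / Control set: no-enzyme wells high, enzyme-with-substrate wells low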
NR1D1 modulator: modulators of human Rev-erb alpha DNA binding | P20393 | Rev-erbα–FITC-DNA binding, fluorescence polarization, 90 min | activity, % at 10 µM | 370,000 tested, 0.79% active | AID 1259318;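 active = activity above about 14%, limit read from the data; passing the limit was not always enough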
Target sequence (P20393 whole entry, looked up): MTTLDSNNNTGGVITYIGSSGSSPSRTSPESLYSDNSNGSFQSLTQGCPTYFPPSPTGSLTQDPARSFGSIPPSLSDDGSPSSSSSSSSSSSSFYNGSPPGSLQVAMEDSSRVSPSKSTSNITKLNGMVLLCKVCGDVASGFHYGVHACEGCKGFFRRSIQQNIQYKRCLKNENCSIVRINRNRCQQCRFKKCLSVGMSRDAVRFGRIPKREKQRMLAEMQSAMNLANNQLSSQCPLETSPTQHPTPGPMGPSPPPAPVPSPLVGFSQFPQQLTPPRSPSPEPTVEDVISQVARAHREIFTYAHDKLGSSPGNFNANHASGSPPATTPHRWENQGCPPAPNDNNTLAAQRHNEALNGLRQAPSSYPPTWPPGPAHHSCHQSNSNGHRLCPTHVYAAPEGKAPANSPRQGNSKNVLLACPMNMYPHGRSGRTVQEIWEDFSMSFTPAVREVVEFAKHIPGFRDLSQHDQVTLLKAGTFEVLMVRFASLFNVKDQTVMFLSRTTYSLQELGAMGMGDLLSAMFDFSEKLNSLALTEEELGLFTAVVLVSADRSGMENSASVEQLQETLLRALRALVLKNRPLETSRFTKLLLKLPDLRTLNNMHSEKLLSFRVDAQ
HNF4A DNA FP: change in binding of human HNF4 alpha to DNA; P41235; HNF4a-FITC DNA binding, fluorescence polarization, 1 h; activity change, % at 10 µM; 360,000 tested, 0.3% active; AID 1224865; in the data active = activity change above about 30%, passing the limit was not always enough
aDG glyco act: increases alpha dystroglycan glycosylation. Pro5-aDG cells, alpha-DG glycosylation AlphaScreen (IIH6); 0% Pro5, 100% B10-LARGE cell signal. AID 624168. 360,000 tested, 0.22% active. activation, % at 10 µM;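 active = activation of at least 8% versus controls, or a plate z-score of at least 8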;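 also: Pro5 are CHO cells carrying HIG-tagged alpha-DG that lacks glycosylation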
aDG conf: confirmation of alpha dystroglycan glycosylation activators. shares compounds with aDG glyco act. Pro5-aDG cells, alpha-DG glycosylation, IIH6 AlphaLISA; scaled to LARGE-overexpressing B10 cells as 100%. activation, % at 10 µM (by protocol). 600 tested, 17% active. AID 651671;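 active = activation of at least 7% in one or more replicates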;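 also: cells exposed to compound for two days before detection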
Hits are given with their value; n = inactive; x = not tested or not shown.

SMILES	CSN deneddyl inh	NR1D1 modulator	HNF4A DNA FP	aDG glyco act	aDG conf
Cc1cccc(N=C2NC(=O)CS2)c1	n	n	n	6.4	n
COc1ccc(NC(=O)Nc2nnc(C(C)(C)C)s2)cc1	n	n	n	n	x
COc1ccc(-c2ccc3c(c2)c(Sc2ccccc2)c(-c2ccccc2)n3C)cc1	n	n	n	n	x
CN1CC(=O)N(CC(=O)Nc2ccc(Cl)c(C(F)(F)F)c2)C1=O	n	n	n	5.9	n
O[C@H](COc1cccc(Cl)c1)CN1CCC(C(O)(c2ccccc2)c2ccccc2)CC1	x	n	x	x	x
Cc1ccc2cc(CN(C(=O)c3ccco3)c3ccccc3C)c(=O)[nH]c2c1	n	n	n	n	x
Cc1ccccc1Nc1nc(N)nc(COC(=O)c2ccco2)n1	n	n	n	3.8	n
CC(C)Cn1c(N)c(C(=O)COC(=O)c2ccc(Br)cc2)c(=O)n(C)c1=O	n	n	n	3.4	1.2
O=C(C1CCC1)N1CCN(c2cccc(C(F)(F)F)c2)CC1	n	n	n	n	x
COc1ccc(OC)c(S(=O)(=O)n2c(CN3CCOCC3)nc3ccccc32)c1	x	n	x	x	x
CCOC(=O)c1ccc(NC(=S)N2CCN(C)CC2)cc1	n	n	n	6.9	n
O=C(COc1ccc2ccc(=O)oc2c1)N1CCN(C(=O)C2COc3ccccc3O2)CC1 (stereo not drawn)	n	n	n	7.8	n
O=C(NC1CCCCN(Cc2cccc(C(F)(F)F)c2)C1=O)c1ccc(Cl)c(Cl)c1 (stereo not drawn)	x	n	x	x	x
CC(C)(C)c1ccc(-c2nnc(SCC(=O)Nc3cccc4ccccc34)n2Cc2ccco2)cc1	x	n	x	x	x
CCc1ccc(Nc2cc(=O)n(C3CCCCC3)c(=O)[nH]2)cc1	n	n	n	6.9	n
CCN1CCCCC(NC(=O)c2cccc(C(F)(F)F)c2)C1=O (stereo not drawn)	x	n	x	x	x
c1ccc2c(c1)N=C(N1CCN(Cc3ccc4c(c3)OCO4)CC1)c1ccccc1S2	x	n	x	x	x
Cn1c(=O)oc2cc(S(=O)(=O)NCCC(=O)NCCc3ccccc3)ccc21	n	n	n	4.3	n
C=CCN(C)C(C#Cc1ccccc1)c1ccccc1C(F)(F)F (stereo not drawn)	x	n	x	x	x
CCOC(=O)Cc1c(C)nc2c(-c3cccc(Br)c3)cnn2c1C	n	n	n	n	x
Cc1ccc2c(c1)N(Cc1ccc([N+](=O)[O-])cc1)C=NS2(=O)=O	n	n	n	n	x
O=C(NCc1cccnc1)NC1(c2ccccc2)CC1	n	n	n	10	n
CCOC(=O)C1=C(c2ccccc2)N=c2s/c(=C\c3cc(OC)c(OC)c(OC)c3)c(=O)n2C1c1cccs1 (stereo not drawn)	n	n	n	n	x
CCN1CCN(C2=C(NS(=O)(=O)c3ccc(NC(C)=O)cc3)C(=O)c3ccccc3C2=O)CC1	n	n	n	6.7	n
C=CCN(C)CC#Cc1ccc(C)cc1	x	n	x	x	x
SMILES	CSN deneddyl inh	NR1D1 modulator	HNF4A DNA FP	aDG glyco act	aDG conf
COc1cc2[nH]c3c(=O)n4c(nc3c2cc1OC)SCCC4	n	n	n	31	22
Cc1cccc(N=C2NC(=O)/C(=C\c3cccs3)S2)c1	n	n	n	n	x
CCOC(=O)c1sc(NC(=O)c2ccccc2)cc1C	n	n	n	n	x
O=C(N/N=C/c1ccc([N+](=O)[O-])o1)c1ccccc1-n1cccc1	n	n	n	3.3	n
CC(C)c1ccc(NC(=O)C2Cc3c(-c4ccc(Cl)cc4)ccnc3O2)cc1 (stereo not drawn)	n	n	n	5.0	6.5
O=C(CNc1cccc([N+](=O)[O-])c1)N/N=C/c1ccc([N+](=O)[O-])o1	n	n	n	19	4.7
CCC(C(=O)Nc1ccccc1N1CCCC1)c1ccccc1F (stereo not drawn)	x	n	x	x	x
O=C(O)c1cccc(N/N=C/c2sc(N3CCOCC3)nc2-c2ccccc2)c1	n	n	n	n	x
O=C(OCc1ccccc1)N1CCC2CC1c1cc(N3CCCCC3)ccc12 (stereo not drawn)	n	n	n	5.9	n
O=S1(=O)c2ccc(Br)cc2OC[C@@H](Cc2ccccc2)N1Cc1cn(Cc2ccc(Cl)cc2)nn1	x	n	x	x	x
CCn1c2ccccc2c2cc(NC(=O)COC(=O)c3cccc(F)c3F)ccc21	x	n	x	x	x
CCOc1ccc(S(=O)(=O)N(C)CC(=O)NCc2ccco2)cc1	n	n	n	n	x
NC(=S)NNc1ccnc2cc(Cl)ccc12	n	n	n	n	x
Cc1cccc(C)c1NC(=O)c1ccc(-n2cncn2)nc1	n	n	n	3.8	n
COC(=O)c1c(NC(=O)CSc2nnc(-c3ccco3)n2C)sc(C)c1C	n	n	n	6.1	n
COc1cc(N)c2ncsc2c1	n	n	n	9.7	n
CC(C)(C)c1ccc(S(=O)(=O)N2CCC(c3cn4ccccc4n3)CC2)cc1	x	n	x	x	x
Cc1onc(-c2ccccc2)c1CNS(=O)(=O)c1ccccc1[N+](=O)[O-]	n	n	n	2.6	n
CN(C)c1ccc(C(=O)OCC(=O)Nc2ccc(S(N)(=O)=O)cc2)cc1	n	n	n	6.0	n
COc1ccc(C(=O)OCCN(C)C2CN(Cc3cn(Cc4cccc(F)c4)nn3)S(=O)(=O)C2)cc1OC (stereo not drawn)	x	n	x	x	x
CN1CCN(c2ccc(S(=O)(=O)N3CCCCC3)cc2NC(=O)/C=C/c2ccc(OC(F)F)cc2)CC1	n	n	n	7.5	17
O=C(C1CCN(c2nnc(-n3cccc3)s2)CC1)N1CCN(c2cccc(C(F)(F)F)c2)CC1	n	n	n	8.0	n
C=C1CC2C3C=C(C)C4=CC(=O)CC[C@]4(C)C3CC[C@]2(C)[C@@]1(OC(C)=O)C(C)=O (stereo partly drawn)	x	n	x	x	x
COc1ccc(NC(=O)OCCN2CCCC23CCC(c2ccccc2)CC3)cc1 (stereo not drawn)	x	n	x	x	x
O=C(Nc1cccnc1)c1cc(Br)c(Br)s1	n	n	n	n	x
SMILES	CSN deneddyl inh	NR1D1 modulator	HNF4A DNA FP	aDG glyco act	aDG conf
CCOC(=O)C1=NOC(C(=O)NC2CCCC2)(C(=O)C2CC2)C1 (stereo not drawn)	x	n	x	x	x
COc1ccc(C(=O)OCCN2CCN(C3CN(Cc4cn(Cc5cccc(C)c5)nn4)S(=O)(=O)C3)CC2)cc1OC (stereo not drawn)	x	n	x	x	x
Cc1cc2ccccc2n1CCNC(=O)C1CC1	n	n	n	7.8	n
O=C(CC1SC(=Nc2ccccc2)N(CCc2ccccn2)C1=O)Nc1ccc(F)cc1 (stereo not drawn)	n	n	n	11	n
CCCC1CCC2(CCCN2CCOC(=S)NCc2cccc(C)c2)CC1 (stereo not drawn)	x	n	x	x	x
Cc1nnc(SCC(=O)NC2CCCc3ccccc32)n1-c1ccccc1 (stereo not drawn)	n	n	n	7.0	n
O=S1(=O)c2c(cccc2N2CCSCC2)Oc2ccccc2CN1Cc1cn(Cc2ccccc2C(F)(F)F)nn1	x	n	x	x	x
CCCC(=O)OC12CCCN(C1)/C(=C/c1ccc(Cl)cc1)C2 (stereo not drawn)	x	n	x	x	x
N#Cc1ccc(Cn2ccc3ccc(-c4ccc5ccn(C(=O)c6ccccc6)c5c4)cc32)cc1	x	n	x	x	x
